The source made the active and inactive calls. No cut-off for these calls is given here.
Experiments:
SH-SY5Y = test: Cytotoxicity against human SH-SY5Y cells after 24 hrs by MTS assay; type: functional, cell-based
Summary of the method: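 Human neuroblastoma SH-SY5Y cells kept in DMEM with 10% heat-inactivated FBS. Seeded at 6.25 × 10^4/cm2 and grown 72 h to subconfluence. Switched to serum-free neurobasal medium 30 min before compound, then 24 h at 37 °C with 1, 3, 10, 30 or 100 μM compound. Viability read by colorimetric MTS assay.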

Mus musculus [1] = test: Ex vivo inhibition of MAO-B in C57Bl mouse brain at 3 mg/kg, po or 3 mg/kg, ip after 1 hr by radioenzymatic assay; type: functional, organism-based
Summary of the method: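 C57Bl mice (n = 6 per group) dosed orally or intraperitoneally at 3 mg/kg and killed 1 h later. Brains homogenized in 0.1 M phosphate pH 7.40. MAO-A ([14C]5-HT) and MAO-B ([14C]PEA) activities measured by radioenzymatic assay. Mean ± SEM, ANOVA with Dunnett's test.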

Mus musculus [2] = test: Ex vivo inhibition of MAO-B in C57Bl mouse brain at 0.5 mg/kg, po after 8 hrs by radioenzymatic assay; type: functional; set-up: scale not given: the % may be the effect or the level left
Summary of the method: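 C57Bl mice (n = 6 per group) given 0.5 mg/kg orally and killed at 0.5, 1, 2, 4, 8 or 16 h. Brain homogenates in 0.1 M phosphate pH 7.40 assayed radioenzymatically for MAO-B with [14C]PEA. Mean ± SEM, ANOVA with Dunnett's test.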

Cytochrome P450 2C19 = Cytochrome P450 2C19 (Homo sapiens, UniProt P33261); test: Inhibition of human recombinant CYP2C19; type: ADME
Summary of the method: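 Human recombinant CYP supersomes incubated at 37 °C with compound in NADPH-regenerating buffer, with fluorogenic substrates: 3-cyano-7-ethoxycoumarin for CYP2C19, […] for CYP3A4. Fluorescence read on a plate reader. Known isoform inhibitors run as positive controls in every assay.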

Cytochrome P450 1A2 = biological target: T1, Cytochrome P450 1A2 (Homo sapiens, UniProt P05177); test: Inhibition of human recombinant CYP1A2; type: ADME
T1 sequence (P05177 whole entry): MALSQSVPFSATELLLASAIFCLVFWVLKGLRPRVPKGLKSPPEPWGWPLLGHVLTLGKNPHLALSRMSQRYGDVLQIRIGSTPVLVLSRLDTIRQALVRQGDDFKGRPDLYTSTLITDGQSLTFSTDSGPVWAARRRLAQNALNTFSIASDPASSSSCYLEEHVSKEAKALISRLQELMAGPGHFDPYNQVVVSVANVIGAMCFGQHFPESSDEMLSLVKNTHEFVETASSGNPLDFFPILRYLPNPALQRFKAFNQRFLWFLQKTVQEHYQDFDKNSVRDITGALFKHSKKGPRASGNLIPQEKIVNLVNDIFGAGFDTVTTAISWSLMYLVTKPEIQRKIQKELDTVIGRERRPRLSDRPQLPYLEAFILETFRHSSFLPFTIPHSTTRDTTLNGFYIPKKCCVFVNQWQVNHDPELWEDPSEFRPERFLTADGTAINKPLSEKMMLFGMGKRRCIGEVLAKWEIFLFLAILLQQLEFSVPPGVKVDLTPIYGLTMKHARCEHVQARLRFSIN
Summary of the method: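 Recombinant human CYP supersomes were incubated at 37 C in incubation/NADPH regenerating buffer with isoform-specific substrates that turn fluorescent on metabolism. The substrate was 3-cyano-7-ethoxycoumarin for CYP1A2 and 7-methoxy-4-trifluoromethylcoumarin for CYP2C9. Fluorescence was read at the appropriate excitation/emission wavelengths, with a literature inhibitor as positive control in each assay.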

[3] = Permeability across PAMPA membrane assessed as amount of drug reaching acceptor compartment at 2.5 mM by HDM-PAMPA assay; type: ADME; settings: 2500 µM
Summary of the method: (§1)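 Hexadecane artificial membrane (0.75 μL per well, applied as 5% v/v in hexane, hexane evaporated) on polycarbonate filters; donor and acceptor in 0.1 M phosphate buffer pH 6.8 with 5% DMSO (iso-pH); 5 h at room temperature, shaking at 75 rpm; quadruplicate. Donor and acceptor concentrations read by UV at λmax. Retention, CA(t)/CD(0) and Pe calculated by the stated equations, τLAG neglected; membrane integrity checked by electrical resistance.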

[4] = Aqueous solubility at pH 3.0 by turbidimetric method; type: physicochemical; settings: aqueous solution
Summary of the method: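 DMSO stock of compound added in 2 μL portions, about 10 additions, to 50 mM Tris-HCl pH 7.4 or 50 mM acetate pH 3.0 at room temperature, final DMSO below 5%. Precipitation read as light-scattering absorbance rise at 600-820 nm. Solubility limit taken from a bilinear fit of absorbance against DMSO volume. Three independent assays, mean ± SEM.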

[5] = Permeability across PAMPA membrane assessed as retention at 2.5 mM by HDM-PAMPA assay; type: ADME; settings: 2500 µM; summary of the method: as §1
[6] = Dissociation constant, pKa by potentiometric titration; type: physicochemical
Summary of the method: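 5 × 10^-4 M sample in 0.15 M KCl acidified to pH 1.8 with 0.5 M HCl, then titrated to pH 12.2 with carbonate-free 0.5 M KOH. Run at 25 ± 0.5 °C under slow argon flow, with a blank titration for standardization. pKa taken from the Bjerrum difference curve.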

Cytochrome P450 2D6 = Cytochrome P450 2D6 (Homo sapiens, UniProt P10635); test: Inhibition of human recombinant CYP2D6; type: ADME
Summary of the method: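 Human recombinant CYP isoenzymes (supersomes) were incubated at 37 C with the test compound in incubation/NADPH-regenerating buffer plus a fluorogenic substrate. The substrate was 3-[2-(N,N-diethyl-N-methylammonium)ethyl]-7-methoxy-4-methylcoumarin for CYP2D6 and 7-methoxy-4-phenylcoumarin for CYP2E1. Fluorescent product was read at isoform-appropriate wavelengths, with a literature inhibitor as positive control. IC50 came from nonlinear regression of at least seven concentrations, each in duplicate.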

Sequence of Cytochrome P450 2D6 (P10635 whole entry, canonical isoform): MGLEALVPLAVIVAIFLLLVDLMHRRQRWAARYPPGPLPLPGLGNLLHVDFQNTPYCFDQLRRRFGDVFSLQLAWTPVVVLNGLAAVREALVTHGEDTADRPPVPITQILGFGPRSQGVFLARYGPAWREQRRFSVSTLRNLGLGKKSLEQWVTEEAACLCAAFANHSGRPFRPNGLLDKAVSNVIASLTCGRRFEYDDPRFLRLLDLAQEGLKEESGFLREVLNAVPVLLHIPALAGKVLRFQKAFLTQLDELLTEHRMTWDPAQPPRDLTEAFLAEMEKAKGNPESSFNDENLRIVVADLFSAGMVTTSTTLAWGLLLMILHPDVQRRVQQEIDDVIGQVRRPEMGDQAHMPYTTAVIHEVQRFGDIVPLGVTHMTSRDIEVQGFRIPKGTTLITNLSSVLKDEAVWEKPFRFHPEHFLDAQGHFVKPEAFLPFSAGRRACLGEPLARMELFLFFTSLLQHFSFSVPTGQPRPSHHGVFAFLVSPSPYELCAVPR
Sequence of Cytochrome P450 2C19 (P33261 whole entry, canonical isoform): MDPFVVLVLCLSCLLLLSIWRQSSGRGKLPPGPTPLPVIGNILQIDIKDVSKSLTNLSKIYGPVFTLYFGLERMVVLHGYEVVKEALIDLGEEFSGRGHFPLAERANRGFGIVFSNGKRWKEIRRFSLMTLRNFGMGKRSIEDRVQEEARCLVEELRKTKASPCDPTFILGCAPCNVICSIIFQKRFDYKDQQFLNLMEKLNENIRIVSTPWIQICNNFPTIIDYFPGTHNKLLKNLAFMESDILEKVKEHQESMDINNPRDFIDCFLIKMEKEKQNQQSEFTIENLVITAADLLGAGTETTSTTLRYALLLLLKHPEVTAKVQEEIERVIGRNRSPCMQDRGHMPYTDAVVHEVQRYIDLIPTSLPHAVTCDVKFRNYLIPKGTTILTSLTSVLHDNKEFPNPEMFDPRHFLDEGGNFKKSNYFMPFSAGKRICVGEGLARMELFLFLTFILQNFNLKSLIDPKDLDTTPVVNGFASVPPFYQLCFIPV

## CNCc1cc(=O)oc2cc(OCc3cccc(Cl)c3)ccc12.CS(=O)(=O)O
SH-SY5Y
  IC50: 29.7 µM
Mus musculus [1]
  Activity: Active
Mus musculus [2]
  Activity: 60%
Cytochrome P450 2C19
  IC50: > 5 µM
Cytochrome P450 1A2
  IC50: > 5 µM
[3]
  permeability: 33.8%
[4]
  solubility kinetic: 2820 µg/mL
[5]
  permeability: 10%
[6]
  pKa: 7.18
Cytochrome P450 2D6
  IC50: > 5 µM

From ChEMBL document CHEMBL1154599 (J Med Chem, 2009)
